Target: T1, c-Jun N-terminal kinase, JNK (Homo sapiens, UniProt P45983+P53779+P45984)
Test: Inhibition of JNK in human MONO-MAC-6 cells assessed as reduction in LPS-induced IL6 production preincubated for 30 mins followed by LPS-stimulation and measured after 24 hrs by ELISA
Type: cell-based
Conditions: not given
How it was run: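 MonoMac-6 cells, 2 × 10^5/well in medium with 3% endotoxin-free FBS, were pretreated 30 min with compound or DMSO, then stimulated with 250 ng/ml LPS for 24 h. IL-6 in the supernatant was measured by human IL-6 ELISA. IC50 came from percent inhibition vs log concentration (at least five points); triplicate samples, representative of three experiments.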

IC50	Structure (SMILES)
1.2 µM	O/N=C1/c2ccccc2-c2nc3cc(Cl)ccc3nc21
6.7 µM	CCOc1ccc2nc3c(nc2c1)-c1ccccc1/C3=N/O
0.9 µM	Cc1ccc2nc3c(nc2c1)-c1ccccc1/C3=N/O
3 µM	O=[N+]([O-])c1ccc2nc3c(nc2c1)/C(=N\O)c1ccccc1-3
0.5 µM	Cc1cccc2nc3c(nc12)-c1ccccc1/C3=N/O
3.5 µM	O/N=C1/c2ccccc2-c2nc3ncccc3nc21
5.9 µM	OCCO/N=C1\c2ccccc2-c2nc3ccccc3nc21
0.6 µM	Cc1cc2nc3c(nc2cc1C)-c1ccccc1/C3=N/O

Target: Mitogen-activated protein kinase 9 (Homo sapiens, UniProt P45984)
Sequence (P45984 whole entry, the tested form may be a part): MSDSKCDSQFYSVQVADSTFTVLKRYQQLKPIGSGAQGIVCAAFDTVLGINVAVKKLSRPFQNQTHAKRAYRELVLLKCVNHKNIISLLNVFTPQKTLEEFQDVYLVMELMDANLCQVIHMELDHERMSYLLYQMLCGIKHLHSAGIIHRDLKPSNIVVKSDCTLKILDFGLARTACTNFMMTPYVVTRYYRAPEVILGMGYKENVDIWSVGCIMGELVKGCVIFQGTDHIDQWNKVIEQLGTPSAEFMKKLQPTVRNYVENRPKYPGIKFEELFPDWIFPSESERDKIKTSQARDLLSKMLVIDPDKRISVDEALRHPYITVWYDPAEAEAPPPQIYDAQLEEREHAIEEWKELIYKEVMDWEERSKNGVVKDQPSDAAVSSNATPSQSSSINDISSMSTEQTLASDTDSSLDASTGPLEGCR
Test: Binding affinity to human full-length JNK2 (M1 to Q382 residues) expressed in HEK293 cells measured after 1 hr by Kinomescan method
Type: cell-based
Conditions: not given
How it was run: (§1)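 Competition binding on a phage-display/cell-expressed kinase platform; each compound incubated with kinase 1 h at room temperature. Unbound kinase was captured on an immobilized affinity ligand and quantified by qPCR. N.A. means no inhibition below 40 µM.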

Kd	Structure (SMILES)
21.5 µM	O/N=C1/c2ccccc2-c2nc3cc(Cl)ccc3nc21
2 µM	CCOc1ccc2nc3c(nc2c1)-c1ccccc1/C3=N/O
0.84 µM	Cc1ccc2nc3c(nc2c1)-c1ccccc1/C3=N/O
12 µM	O=[N+]([O-])c1ccc2nc3c(nc2c1)/C(=N\O)c1ccccc1-3
2.5 µM	Cc1cccc2nc3c(nc12)-c1ccccc1/C3=N/O
0.36 µM	O/N=C1/c2ccccc2-c2nc3ncccc3nc21
1.25 µM	OCCO/N=C1\c2ccccc2-c2nc3ccccc3nc21
2.5 µM	Cc1cc2nc3c(nc2cc1C)-c1ccccc1/C3=N/O

Target: T1, c-Jun N-terminal kinase, JNK
Test: Inhibition of JNK in human THP1-Blue cells assessed as reduction in LPS-induced NFkappaB/AP1 activation preincubated for 30 mins followed by LPS-stimulation and measured after 24 hrs by quanti-blue staining based alkaline phosphatase reporter gene assay
Type: cell-based
Conditions: not given

IC50	Structure (SMILES)
5.5 µM	O/N=C1/c2ccccc2-c2nc3cc(Cl)ccc3nc21
5.9 µM	CCOc1ccc2nc3c(nc2c1)-c1ccccc1/C3=N/O
3.9 µM	Cc1ccc2nc3c(nc2c1)-c1ccccc1/C3=N/O
2.7 µM	O=[N+]([O-])c1ccc2nc3c(nc2c1)/C(=N\O)c1ccccc1-3
3 µM	Cc1cccc2nc3c(nc12)-c1ccccc1/C3=N/O
4.3 µM	O/N=C1/c2ccccc2-c2nc3ncccc3nc21
4.5 µM	OCCO/N=C1\c2ccccc2-c2nc3ccccc3nc21
2.9 µM	Cc1cc2nc3c(nc2cc1C)-c1ccccc1/C3=N/O

Target: Mitogen-activated protein kinase 8 (Homo sapiens, UniProt P45983)
Sequence (P45983 whole entry, the tested form may be a part): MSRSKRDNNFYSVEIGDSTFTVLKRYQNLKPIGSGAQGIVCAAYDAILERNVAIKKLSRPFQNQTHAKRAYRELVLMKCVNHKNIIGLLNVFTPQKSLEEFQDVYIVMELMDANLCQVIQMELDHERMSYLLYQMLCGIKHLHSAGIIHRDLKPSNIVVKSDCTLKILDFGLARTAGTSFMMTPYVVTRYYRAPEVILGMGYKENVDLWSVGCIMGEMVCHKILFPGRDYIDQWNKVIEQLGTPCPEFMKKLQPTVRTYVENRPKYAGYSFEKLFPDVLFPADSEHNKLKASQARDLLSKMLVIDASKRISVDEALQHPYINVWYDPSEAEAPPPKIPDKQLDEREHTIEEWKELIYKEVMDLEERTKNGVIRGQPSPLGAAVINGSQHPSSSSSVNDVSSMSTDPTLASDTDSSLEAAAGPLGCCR
Test: Binding affinity to human full-length JNK1 (M1 to Q384 residues) expressed in HEK293 cells measured after 1 hr by Kinomescan method
Type: cell-based
Conditions: not given
How it was run: as §1

Kd	Structure (SMILES)
1.1 µM	O/N=C1/c2ccccc2-c2nc3cc(Cl)ccc3nc21
2.3 µM	CCOc1ccc2nc3c(nc2c1)-c1ccccc1/C3=N/O
0.58 µM	Cc1ccc2nc3c(nc2c1)-c1ccccc1/C3=N/O
6 µM	O=[N+]([O-])c1ccc2nc3c(nc2c1)/C(=N\O)c1ccccc1-3
3.3 µM	Cc1cccc2nc3c(nc12)-c1ccccc1/C3=N/O
0.24 µM	O/N=C1/c2ccccc2-c2nc3ncccc3nc21
1.15 µM	OCCO/N=C1\c2ccccc2-c2nc3ccccc3nc21
2.7 µM	Cc1cc2nc3c(nc2cc1C)-c1ccccc1/C3=N/O

Target: Mitogen-activated protein kinase 10 (Homo sapiens, UniProt P53779)
Sequence (P53779 whole entry, the tested form may be a part): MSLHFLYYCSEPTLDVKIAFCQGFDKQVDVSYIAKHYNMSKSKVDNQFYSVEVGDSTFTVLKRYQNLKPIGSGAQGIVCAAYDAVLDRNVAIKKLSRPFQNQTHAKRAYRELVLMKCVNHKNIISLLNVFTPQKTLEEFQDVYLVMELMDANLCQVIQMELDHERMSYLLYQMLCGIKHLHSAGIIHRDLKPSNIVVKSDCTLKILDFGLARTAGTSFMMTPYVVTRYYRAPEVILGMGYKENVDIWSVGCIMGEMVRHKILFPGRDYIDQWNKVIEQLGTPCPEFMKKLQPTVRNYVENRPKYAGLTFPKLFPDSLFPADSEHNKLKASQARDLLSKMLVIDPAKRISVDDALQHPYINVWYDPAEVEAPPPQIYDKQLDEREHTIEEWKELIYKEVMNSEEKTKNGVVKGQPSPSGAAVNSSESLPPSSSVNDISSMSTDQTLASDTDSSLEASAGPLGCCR
Test: Binding affinity to human partial length JNK3 (V28 to Q422 residues) expressed in HEK293 cells measured after 1 hr by Kinomescan method
Type: cell-based
Conditions: not given
How it was run: as §1

Kd	Structure (SMILES)
0.71 µM	O/N=C1/c2ccccc2-c2nc3cc(Cl)ccc3nc21
0.91 µM	CCOc1ccc2nc3c(nc2c1)-c1ccccc1/C3=N/O
0.34 µM	Cc1ccc2nc3c(nc2c1)-c1ccccc1/C3=N/O
4.3 µM	O=[N+]([O-])c1ccc2nc3c(nc2c1)/C(=N\O)c1ccccc1-3
6 µM	Cc1cccc2nc3c(nc12)-c1ccccc1/C3=N/O
0.39 µM	O/N=C1/c2ccccc2-c2nc3ncccc3nc21
0.31 µM	OCCO/N=C1\c2ccccc2-c2nc3ccccc3nc21
1.3 µM	Cc1cc2nc3c(nc2cc1C)-c1ccccc1/C3=N/O

Tested on: not listed separately
Test: Cytotoxicity against human THP1-Blue cells assessed as effect on cell viability up to 50 uM after 24 hrs by CellTiter-Glo luminescent cell viability assay
Type: cell-based
Conditions: not given
How it was run: (§2)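 Viability of MonoMac-6 and THP-1Blue cells was tested with compound up to 50 µM for 24 h at 37 °C, 5% CO2. After 30 min equilibration to room temperature, CellTiter-Glo reagent was added and luminescence read. IC50 was derived from percent inhibition vs log concentration, at least five points.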

Structure (SMILES)	Activity
O/N=C1/c2ccccc2-c2nc3cc(Cl)ccc3nc21	Non-Toxic
CCOc1ccc2nc3c(nc2c1)-c1ccccc1/C3=N/O	Non-Toxic
Cc1ccc2nc3c(nc2c1)-c1ccccc1/C3=N/O	Non-Toxic
O=[N+]([O-])c1ccc2nc3c(nc2c1)/C(=N\O)c1ccccc1-3	Non-Toxic
Cc1cccc2nc3c(nc12)-c1ccccc1/C3=N/O	Non-Toxic
O/N=C1/c2ccccc2-c2nc3ncccc3nc21	Non-Toxic
OCCO/N=C1\c2ccccc2-c2nc3ccccc3nc21	Non-Toxic
Cc1cc2nc3c(nc2cc1C)-c1ccccc1/C3=N/O	Non-Toxic

Tested on: MONO-MAC-6
Test: Cytotoxicity against human MONO-MAC-6 cells assessed as effect on cell viability up to 50 uM after 24 hrs by CellTiter-Glo luminescent cell viability assay
Type: cell-based
Conditions: mono-mac-6, 24 h
How it was run: as §2

Structure (SMILES)	Activity
O/N=C1/c2ccccc2-c2nc3cc(Cl)ccc3nc21	Non-Toxic
CCOc1ccc2nc3c(nc2c1)-c1ccccc1/C3=N/O	Non-Toxic
Cc1ccc2nc3c(nc2c1)-c1ccccc1/C3=N/O	Non-Toxic
O=[N+]([O-])c1ccc2nc3c(nc2c1)/C(=N\O)c1ccccc1-3	Non-Toxic
Cc1cccc2nc3c(nc12)-c1ccccc1/C3=N/O	Non-Toxic
O/N=C1/c2ccccc2-c2nc3ncccc3nc21	Non-Toxic
OCCO/N=C1\c2ccccc2-c2nc3ccccc3nc21	Non-Toxic
Cc1cc2nc3c(nc2cc1C)-c1ccccc1/C3=N/O	Non-Toxic
